High-throughput results deposited in PubChem BioAssay by Johns Hopkins Ion Channel Center.
Compounds with a hit are over-represented: about 4.1% of the library has one in this group of screens.
MrgX1 agonist = agonists of human MrgX1 receptor, primary screen, HEK293 cells, Fluo-4 calcium flux; Fluo-4 calcium fluorescence, agonist mode; stronger effect = higher value; B-score at 10 µM; 0.44% of 310,000 active; AID 588627, 2011;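 active means calcium response B-score plate-corrected fluorescence ratio at least 3 library SD, with starting fluorescence B-score inside 5 SD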
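Material: HEK293 cells stably expressing human MrgX1 receptor | Quantity: 15,000 cells per well | Times: Cells plated overnight, dye loaded 0.5 h 37 °C, 0.5 h room temperature | Measured by: Kinetic Fluo-4 NW fluorescence of intracellular calcium | Control set: Positive and negative controls per plate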
MrgX1 antag = antagonists of human MrgX1 receptor, primary screen, HEK293 cells, Fluo-4 calcium flux; AID 588676, 2011; Mas-related G-protein coupled receptor member X1 (Homo sapiens), Q96LB2; B-score at 10 µM; 1.3% of 310,000 active; BAM8-22 antagonism; stronger effect = lower value;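 active means calcium-response B-score plate-corrected more than 3 library SD below zero, starting fluorescence within 5 deviations, no agonist response on first addition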;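 further: peak minus trough fluorescence over baseline after final BAM8-22 challenge near maximal dose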
RGS4 inh = RGS4 inhibitors, primary screen, cell-based, HEK293 M3R inducible RGS4, calcium flux. Fluo-4 calcium flux; stronger effect = higher value; triggered by carbachol at its EC20. AID 463165, 2010. 0.45% of 310,000 active. B-score at 10 µM;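 active means B-score, a plate-corrected calcium signal, over three deviations above library mean, with baseline fluorescence within five deviations of library mean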;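 further: RGS4 expression induced by doxycycline in cells with stable M3 receptor; B-score is computed from the integrated fluorescence ratio over baseline after carbachol; higher B-score means a larger calcium signal and so more RGS4 inhibition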
Target sequence (P49798 whole entry, looked up): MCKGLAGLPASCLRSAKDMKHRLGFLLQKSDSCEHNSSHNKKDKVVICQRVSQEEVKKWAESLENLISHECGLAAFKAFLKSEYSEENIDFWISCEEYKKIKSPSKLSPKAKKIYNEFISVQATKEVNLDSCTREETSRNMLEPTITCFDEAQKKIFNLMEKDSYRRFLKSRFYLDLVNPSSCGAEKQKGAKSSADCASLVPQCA
Kir21 inh = inhibitors of mouse Kir2.1 inward-rectifier potassium channel; Inward rectifier potassium channel 2 (Mus musculus), P35561; HEK293-Kir2.1, FluxOR thallium flux fluorescence; stronger effect = lower value; B-score at 10 µM; 0.85% of 310,000 active; AID 1672, 2009;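 active means fluorescence ratio B-score at or below minus 3 SD of library scores, with starting-brightness B-score within 2 SD, cut at about -4.2 in these data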;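 further: channel flux triggered by added potassium and thallium sulfate stimulus; B-score of peak minus minimum fluorescence over baseline after thallium stimulus; more negative B-score means stronger Kir2.1 block with less thallium influx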
Target sequence (P35561 whole entry, looked up): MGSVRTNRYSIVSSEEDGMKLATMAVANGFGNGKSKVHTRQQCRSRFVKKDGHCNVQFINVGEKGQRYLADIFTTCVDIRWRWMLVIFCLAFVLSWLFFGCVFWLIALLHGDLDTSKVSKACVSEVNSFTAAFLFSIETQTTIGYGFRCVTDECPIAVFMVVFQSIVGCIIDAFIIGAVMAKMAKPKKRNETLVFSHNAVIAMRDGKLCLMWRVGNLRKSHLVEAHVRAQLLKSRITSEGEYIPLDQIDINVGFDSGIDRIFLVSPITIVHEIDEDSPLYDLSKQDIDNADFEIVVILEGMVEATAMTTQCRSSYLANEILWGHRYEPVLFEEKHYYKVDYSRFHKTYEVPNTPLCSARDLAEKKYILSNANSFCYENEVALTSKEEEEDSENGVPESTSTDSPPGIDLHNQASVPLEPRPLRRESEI
RGS4 act = RGS4 potentiators or activators, primary screen, cell-based, HEK293 M3R inducible RGS4, calcium flux; carbachol calcium flux Fluo4; stronger effect = lower value; B-score at 10 µM; 0.92% of 310,000 active;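 active means B-score of the integrated calcium signal more than 4 SD below the library mean, with starting fluorescence not abnormally high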;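 further: negative B-score means reduced calcium response which marks RGS4 activation or potentiation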
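Assay system: Inducible-RGS4 HEK293 cells carrying M3 receptor | Schedule: Compound preincubation 20 min at room temperature before agonist | Signal: Kinetic calcium fluorescence imaging with Fluo4-AM dye, 2 µM | Read-out basis: B score from integrated fluorescence ratio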
MrgX1 PAM = positive allosteric modulators of MrgX1, primary screen, HEK293 cells, Fluo-4 calcium flux. 0.63% of 310,000 active. Mas-related G-protein coupled receptor member X1 (Homo sapiens), Q96LB2. FDSS; stronger effect = higher value. B-score at 10 µM;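 active means plate-corrected calcium response at least 3 library SD above typical, normal starting fluorescence, not activating the receptor alone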;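 further: compound read alongside a low EC10 to EC30 dose of BAM8-22 agonist; peak minus trough fluorescence over baseline measured at the second addition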
Of the large screens only hits and unclear results are named; the others gave an inactive call; ! = not confirmed by another sample.

CC(C)CNC(=O)[C@@H]1CSC2c3ccccc3C(=O)N21 (some centres undefined)	none
NC(=O)NCc1ccccc1F	none
CC(=O)Oc1ccc(/C=C2/Oc3ccccc3C2=O)cc1	none
COc1cc(/C=C2\SC(=S)NC2=O)ccc1OS(=O)(=O)c1ccccc1	MrgX1 antag -6.1
Clc1cc(Br)ccc1OCCCNCc1ccccc1	Kir21 inh -10
CN1CCCC(CN2c3ccccc3Sc3ccccc32)C1 (centres undefined)	none
COc1ccc(N/C=C/C(=O)c2sc(-c3ccccc3)nc2C)cc1	none
COc1ccccc1NC(=O)N1CCCC1C(=O)Nc1ccc2c(c1)OCO2 (centres undefined)	none
CC1CCc2c(sc3nc(C(C)(C)C)nc(N4CCN(C(=O)CCl)CC4)c23)C1 (centres undefined)	RGS4 act -7.6
C/C(CC(=O)Nc1ccc(Cl)c(C(F)(F)F)c1)=N\NC(=O)c1ccccc1O	none
Cc1cc(C)n2nc(SCC(=O)Nc3c(C)n(C)n(-c4ccccc4)c3=O)nc2n1	MrgX1 antag -4.58
CC(C)N(C(=O)COC(=O)[C@H](C)NC(=O)c1ccco1)c1ccccc1	none
CCC[C@H](CN[C@@H](CNC)[C@H](C)CC)NCCc1cc(C(F)(F)F)cc(C(F)(F)F)c1	Kir21 inh -4.2
CCN1CCc2c(sc(NC(=O)c3ccc(S(=O)(=O)N4CC(C)OC(C)C4)cc3)c2C(N)=O)C1 (centres undefined)	none
N=c1n(CCO)c2ccccc2n1Cc1ccccc1Cl	none
CCCn1cnc2cc(NCc3cccc(OC)c3)ccc21	none
COc1ccc(S(=O)(=O)Nc2cccc(C)n2)c2ccccc12	none
COc1cc(C(=O)N/N=C/c2ccc(OC(=O)c3ccccc3Cl)c(OC)c2)ccc1O	MrgX1 antag -4.65, RGS4 act -9.9
O=C(Cn1cc(C(=O)C2CC2)c2ccccc21)NCC1CCCO1 (centres undefined)	none
O=C(CSc1ncnc2ccccc12)NCCc1ccccc1	none
CCCCNc1c(-c2ccc(OC)c(SC3CCCCC3)c2)nc2cnccn12	RGS4 act -10
O=C(N/N=C/c1cn(-c2ccccc2)nc1-c1cccs1)c1ccc(Cl)cc1	RGS4 act -7
O=C(/C=C/c1cccc([N+](=O)[O-])c1)NCc1ccc2c(c1)OCO2	none
O=C(CSc1nc(-c2ccccc2)nn1C(=O)c1ccccc1)Nc1cccc([N+](=O)[O-])c1	MrgX1 antag -4.8
CCn1c(/C=C/c2cc[n+](C)cc2)nc2ccccc21	MrgX1 antag -5.9
Oc1c(Br)cc(Cl)cc1C=Nc1ccccc1Br	none
O=C(c1ccccc1)c1ccc2c(c1)OCCCO2	none
OCc1ccccc1OCCCN1CCC(Cc2ccccc2)CC1	none
O=C1COc2ccc(C(=O)/C=C/c3ccccc3)cc2N1	MrgX1 agonist 33
CCOc1cc(CNCCO)cc(Br)c1OCc1cccs1	Kir21 inh -13
COc1cccc(NC(=O)c2cc3ccccc3o/c2=N\O)c1	MrgX1 agonist 27
O=[N+]([O-])c1ccc(N/N=C/c2ccc[nH]2)cc1	MrgX1 agonist 27 (no result: RGS4 inh, Kir21 inh, RGS4 act)
COCCn1c(=O)[nH]c2cc(C(=O)N3CCN(c4ccccc4)CC3)ccc2c1=O	none
CSc1cnn(Cc2ccccc2)c(=O)c1SCc1ccccc1	Kir21 inh -4.6
C=CCC1C=C(Cc2ccccc2)CC(CC=C)N1 (centres undefined)	none
CCCCCCc1cc2cc(-c3nnc(-c4cc(OC)c(OC)c(OC)c4)o3)c(=O)oc2cc1O	MrgX1 agonist 79.9
CCCCc1nc(N2CCN(C(=O)c3ccco3)CC2)c(C#N)c2c1CCCC2	none
Clc1ccc(CN2CCC(c3nc4ccc(Cl)cc4[nH]3)CC2)cc1	Kir21 inh -8
CCCCOc1ccc(Br)cc1/C(C)=N/NC1=NCCN1	Kir21 inh -8.1, RGS4 act -8.1
COc1ccc(/C=C2\C(=O)ON=C2c2ccccc2)cc1	none
COC(=O)c1cccc(NC(=O)CCc2ccccc2)c1	none
CCCN(CCC)C(=O)CCS(=O)(=O)c1cccc2nsnc12	Kir21 inh -4.5
N=C1/C(=C/c2ccc(-c3cccc(C(=O)O)c3)o2)C(=O)N=C2SC=C(c3ccccc3)N12	MrgX1 antag -7.6, RGS4 act -8.4
COc1ccc(CCNC(=S)NC(=O)c2ccccc2)cc1C	none
COc1cccc(NC(=O)c2cc3cccc(OC)c3o/c2=N\O)c1	RGS4 inh 6.1
Clc1ccc(CCNc2nc3ccccc3n3nnnc23)cc1	none
Fc1ccc(-n2nnc(-c3cccnc3)n2)cc1	none
CC(C)(C)C(=O)/C(=C\c1ccc([N+](=O)[O-])cc1)n1cncn1	MrgX1 agonist 34, RGS4 inh 14, Kir21 inh -7.3
CCN1C(=O)[C@H]2[C@@H](c3ccc(C)cc3)N3C(=O)N(c4cccc(Cl)c4)C(=O)[C@@]3(Cc3ccc(Cl)cc3)[C@H]2C1=O	none (no result: RGS4 inh, Kir21 inh, RGS4 act)
CCN(CC)c1ccc(/C=C2/C(=O)ON=C2C)cc1	MrgX1 agonist 56.7
Cc1noc(C)c1CN(C(=S)NC(C)C)c1ccccc1	Kir21 inh -6.5
CC(=O)c1c(CSc2ccccc2)oc2ccc(O)c(CN(C)C)c12	Kir21 inh -6.5
O=C(CNC(=O)C(c1ccccc1)c1ccccc1)N/N=C/c1ccc(O)cc1O	MrgX1 antag -5.7
COc1cc(/C=N/NC(=O)c2ccc(N)cc2)ccc1OC(=O)c1cccc(C)c1	MrgX1 antag -5.57, RGS4 act -8.52
COc1ccc(C(OCC(O)CN(C)C2CCCCC2)c2ccc(OC)cc2)cc1 (centres undefined)	none
CCNC(=O)NCCNC(=O)c1cc(OCC(F)(F)F)ccc1OCC(F)(F)F	MrgX1 antag -5.5
Cc1cc(-c2onc(C)c2C(N)=O)no1	none
COc1cccc(-c2cc(N3C(=O)Nc4ccccc4N3O)n[nH]2)c1	none
O=C(CSc1nc2[nH]ncc2c(=O)[nH]1)NCc1ccccc1	none
COC(=O)C1=C(C)N(C)C(C)=C(C(=O)OC)C1c1ccc(F)c(Br)c1	RGS4 act -7.2
Cc1ccccc1Nc1c(C)c(C)nc2ncnn12	none
